Measured values taken from ChEMBL document CHEMBL1139418, “Synthesis and SAR of novel parenteral anti-pseudomonal cephalosporins: discovery of FR264205” (Bioorg Med Chem Lett, 2008).
≈ marks a conversion by molar mass, not a printed value.

Key:
Pseudomonas aeruginosa [1] = test: Antipseudomonal activity against Pseudomonas aeruginosa class A TEM beta-lactamase-induced clinical isolate FP2056 by CLSI method; assay type: functional
Pseudomonas aeruginosa [2] = test: Antipseudomonal activity against Pseudomonas aeruginosa class C AmpC(1d) beta-lactamase-induced clinical isolate FP1380 by CLSI method; assay type: functional; settings: 24 h
Pseudomonas aeruginosa [3] = test: Antipseudomonal activity against Pseudomonas aeruginosa clinical isolates by CLSI method; assay type: functional
Mus musculus = test: Induction of convulsion in intracerebroventricular dosed mouse; assay type: organism-based; settings: in vivo, icv_or_intrathecal
Pseudomonas aeruginosa [4] = test: Outer-membrane permeability assessed as ratio of MIC for Pseudomonas aeruginosa in absence of DEAE-dextran to MIC for Pseudomonas aeruginosa in presence of DEAE-dextran; assay type: functional
How it was run: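 MIC per CLSI method, measured for each strain with and without the outer-membrane permeabilizer DEAE-dextran. Permeability index is the ratio of MIC without additive to MIC with additive.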

[5] = Pseudomonas aeruginosa, read-out: MIC50

Compound | MIC (Pseudomonas aeruginosa [1]) [µg/mL] | MIC (Pseudomonas aeruginosa [2]) [µg/mL] | MIC50 (Pseudomonas aeruginosa [3]; [5]) [µg/mL] | ED50 (Mus musculus) [µg] | Ratio (Pseudomonas aeruginosa [4]) | MIC50 (Pseudomonas aeruginosa [3]) [µg/mL]
Cn1c(N)c(CN)c[n+]1CC1=C(C(=O)[O-])N2C(=O)[C@@H](NC(=O)/C(=N\OC(C)(C)C(=O)O)c3nsc(N)n3)[C@H]2SC1 | 0.5 (≈ 0.841 µM) | 8 (≈ 13.5 µM) | 0.5 (≈ 0.841 µM) | 39.3 | – | –
CC(C)(O/N=C(\C(=O)N[C@@H]1C(=O)N2C(C(=O)[O-])=C(C[n+]3ccc(N)n3CCO)CS[C@H]12)c1nsc(N)n1)C(=O)O.Cl | 1 | 16 | 1 | 46.9 | 64 | –
Cn1c(N)c(NC(=O)CN)c[n+]1CC1=C(C(=O)[O-])N2C(=O)[C@@H](NC(=O)/C(=N\OC(C)(C)C(=O)O)c3nsc(N)n3)[C@H]2SC1 | 0.5 (≈ 0.784 µM) | 2 (≈ 3.14 µM) | 0.5 (≈ 0.784 µM) | > 200 | – | –
Cn1c(N)c(/C=C/CN)c[n+]1CC1=C(C(=O)[O-])N2C(=O)[C@@H](NC(=O)/C(=N\OC(C)(C)C(=O)O)c3nsc(N)n3)[C@H]2SC1 | 1 (≈ 1.61 µM) | 2 (≈ 3.22 µM) | 0.5 (≈ 0.806 µM) | 122 | – | –
CO/N=C(/C(=O)N[C@@H]1C(=O)N2C(C(=O)[O-])=C(C[n+]3ccn4ncccc43)CS[C@H]12)c1nsc(N)n1 | 2 (≈ 3.88 µM) | 32 (≈ 62.1 µM) | 2 (≈ 3.88 µM) | 230 | – | –
CC(C)(O/N=C(\C(=O)N[C@@H]1C(=O)N2C(C(=O)[O-])=C(C[n+]3cccc(N)c3)CS[C@H]12)c1nsc(N)n1)C(=O)O | 1 (≈ 1.78 µM) | 32 (≈ 56.9 µM) | 1 (≈ 1.78 µM) | – | 32 | –
CC(C)(O/N=C(\C(=O)N[C@@H]1C(=O)N2C(C(=O)[O-])=C(C[n+]3cccc(NC(=N)N)c3)CS[C@H]12)c1nsc(N)n1)C(=O)O | 1 (≈ 1.65 µM) | 8 (≈ 13.2 µM) | 1 (≈ 1.65 µM) | – | 16 | –
CC(C)(O/N=C(\C(=O)N[C@@H]1C(=O)N2C(C(=O)[O-])=C(C[n+]3ccc(CCN)cc3)CS[C@H]12)c1nsc(N)n1)C(=O)O | 1 (≈ 1.69 µM) | 4 (≈ 6.77 µM) | 1 (≈ 1.69 µM) | – | 8 | –
CC(C)(O/N=C(\C(=O)N[C@@H]1C(=O)N2C(C(=O)O)=C(C[n+]3ccc4n3CCN4)CS[C@H]12)c1nsc(N)n1)C(=O)O.O=S(=O)([O-])O | 1 | 16 | 1 | – | – | –
CC(C)(O/N=C(\C(=O)N[C@@H]1C(=O)N2C(C(=O)O)=C(C[n+]3ccc4n3CCCN4)CS[C@H]12)c1nsc(N)n1)C(=O)O.O=S(=O)([O-])O | 1 | 4 | 1 | – | – | –
Cn1c(N)c(CNC(=N)N)c[n+]1CC1=C(C(=O)[O-])N2C(=O)[C@@H](NC(=O)/C(=N\OC(C)(C)C(=O)O)c3nsc(N)n3)[C@H]2SC1 | 0.5 (≈ 0.785 µM) | 1 (≈ 1.57 µM) | 0.5 (≈ 0.785 µM) | 4.69 | – | 0.5 (≈ 0.785 µM)
CC(C)(O/N=C(\C(=O)N[C@@H]1C(=O)N2C(C(=O)[O-])=C(C[n+]3ccccc3)CS[C@H]12)c1nsc(N)n1)C(=O)O | 1 (≈ 1.83 µM) | 32 (≈ 58.4 µM) | 2 (≈ 3.65 µM) | – | – | –
CC(C)(O/N=C(\C(=O)N[C@@H]1C(=O)N2C(C(=O)[O-])=C(C[n+]3ccc(N)n3CCCF)CS[C@H]12)c1nsc(N)n1)C(=O)O | 1 (≈ 1.63 µM) | 8 (≈ 13.1 µM) | 1 (≈ 1.63 µM) | – | – | –
Cn1c(N)cc[n+]1CC1=C(C(=O)[O-])N2C(=O)[C@@H](NC(=O)/C(=N\OC(C)(C)C(=O)O)c3nsc(N)n3)[C@H]2SC1 | 1 (≈ 1.77 µM) | 32 (≈ 56.6 µM) | 1 (≈ 1.77 µM) | – | – | –
CC(C)(O/N=C(\C(=O)N[C@@H]1C(=O)N2C(C(=O)[O-])=C(C[n+]3ccccc3)CS[C@H]12)c1csc(N)n1)C(=O)O [CEFTAZIDIME] | 2 (≈ 3.66 µM) | 128 (≈ 234 µM) | 2 (≈ 3.66 µM) | 71 | – | –
Cn1c(N)c(NC(=O)NCCN)c[n+]1CC1=C(C(=O)O)N2C(=O)[C@@H](NC(=O)/C(=N\OC(C)(C)C(=O)[O-])c3nsc(N)n3)[C@H]2SC1 [CEFTOLOZANE] | 0.5 (≈ 0.75 µM) | 2 (≈ 3 µM) | 0.5 (≈ 0.75 µM) | 428 | – | –
